These results are taken from ChEMBL document CHEMBL2040845, “Discovery of novel sulfonated small molecules that inhibit vascular tube formation” (Bioorg Med Chem Lett, 2012).

Format in all cases: functional
For test [1], the species on record is Bos taurus. As to the kind of experiment: Antiangiogenic activity against BLMVEC grown on RGF-BME assessed as inhibition of tube formation at 100 uM after 16 hrs by calcein staining-based microscopy. In outline:
(§1)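 1×10^5 BLMVEC premixed with test compound in MCDB-131 medium, then added to matrigel in duplicate wells. Wells received 100 μM compound. Controls were untreated wells and sulforaphane. Plates were incubated 16 hrs at 37 °C and cells were imaged by microscopy. Inhibition was scored from network morphology: branching and interconnection of tubes versus dispersed cells or short, unconnected tubes.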

The species entered for test [2] is Bos taurus. As to the kind of experiment: Antiangiogenic activity against BLMVEC grown on RGF-BME assessed as inhibition of tube-like network formation at 100 uM after 16 hrs by calcein staining-based microscopy. In outline: as §1
For test [3], the species on record is Bos taurus. Kind of test: Antiangiogenic activity against BLMVEC grown on RGF-BME assessed as formation of small cell clumps at 100 uM after 16 hrs by calcein staining-based microscopy. In outline: as §1
For a further test, the system named is Endothelial cell. Kind of test: Antiangiogenic activity against BLMVEC grown on RGF-BME assessed as dispersed endothelial cells at 100 uM after 16 hrs by calcein staining-based microscopy. The settings on record: Bos taurus. The essentials:
as §1

The species named for test [4] is Bos taurus. As to the kind of experiment: Antiangiogenic activity against BLMVEC grown on RGF-BME assessed as inhibition of branching at 100 uM after 16 hrs by calcein staining-based microscopy. The essentials:
as §1

Activity calls are given as the source filed them. The calls are words filed in the database; no cut-off is given here.

In the case of `O=c1cc(-c2ccc(OS(=O)(=O)O)c(OS(=O)(=O)O)c2)oc2cc(OS(=O)(=O)O)cc(OS(=O)(=O)O)c12`, the inhibition entry in the test filed under Bos taurus [1] and in the test listed under Bos taurus [2] was “Active” throughout. Moreover, the outcome in the test filed under Bos taurus [3] and with Endothelial cell was Active.

`O=c1c(OS(=O)(=O)O)c(-c2ccccc2OS(=O)(=O)O)oc2ccccc12`: the inhibition result in the test listed under Bos taurus [1] and in the test filed under Bos taurus [2] was “Active” each time. The outcome in the test filed under Bos taurus [3] and in the test with Endothelial cell was Active.

With `O=c1cc(-c2ccc(OS(=O)(=O)O)cc2)oc2cc(OS(=O)(=O)O)cc(OS(=O)(=O)O)c12`, the inhibition entry in the test filed under Bos taurus [1] and in the test filed under Bos taurus [2] was “Active” each time. Besides, the result in the test filed under Bos taurus [3] and in the test with Endothelial cell was Active.

On to `CCOC(=O)[C@@H]1Cc2cc(OS(=O)(=O)O)c(OS(=O)(=O)O)cc2CN1C(=O)c1ccc(OS(=O)(=O)O)c(OS(=O)(=O)O)c1`, for which the inhibition result in the test filed under Bos taurus [1], in the test filed under Bos taurus [2] and in the test filed under Bos taurus [4] was “inactive” throughout. Moreover, the outcome in the test filed under Bos taurus [3] and in the test with Endothelial cell was inactive.

As to `O=C1c2c(cc(OS(=O)(=O)O)cc2OS(=O)(=O)O)O[C@@H](c2ccc(OS(=O)(=O)O)c(OS(=O)(=O)O)c2)[C@H]1OS(=O)(=O)O`, the inhibition entry in the test listed under Bos taurus [1], in the test listed under Bos taurus [2] and in the test listed under Bos taurus [4] was “inactive” in each case. Moreover, the outcome in the test listed under Bos taurus [3] and in the test on Endothelial cell was inactive.

With `O=C(c1cc(OS(=O)(=O)O)c(OS(=O)(=O)O)c(OS(=O)(=O)O)c1)N1CCc2cc(OS(=O)(=O)O)c(OS(=O)(=O)O)cc2C1`, the inhibition result in the test listed under Bos taurus [1], in the test listed under Bos taurus [2] and in the test filed under Bos taurus [4] was “inactive” throughout. For the same molecule, the result in the test filed under Bos taurus [3] and in the test with Endothelial cell was inactive.

As to `CCOC(=O)[C@@H]1Cc2cc(OS(=O)(=O)O)c(OS(=O)(=O)O)cc2CN1C(=O)c1cc(OS(=O)(=O)O)c(OS(=O)(=O)O)c(OS(=O)(=O)O)c1`, the inhibition entry in the test listed under Bos taurus [1], in the test filed under Bos taurus [2] and in the test listed under Bos taurus [4] was “inactive” each time. In addition, the outcome in the test listed under Bos taurus [3] and in the test on Endothelial cell was inactive.

Regarding `C[C@]12CC[C@@H]3c4ccc(OS(=O)(=O)O)cc4CC[C@H]3[C@@H]1CC[C@@H]2O`, the inhibition result in the test filed under Bos taurus [1] and in the test filed under Bos taurus [2] was “Active” in each case. Also, the outcome in the test filed under Bos taurus [3] and in the test with Endothelial cell was Active.

On to `O=c1c(OS(=O)(=O)O)c(-c2ccc(OS(=O)(=O)O)c(OS(=O)(=O)O)c2)oc2cc(OS(=O)(=O)O)ccc12`, for which the inhibition result in the test listed under Bos taurus [1], in the test filed under Bos taurus [2] and in the test listed under Bos taurus [4] was “inactive” each time. The result in the test filed under Bos taurus [3] and in the test with Endothelial cell was inactive.

With `O=c1c(OS(=O)(=O)O)c(-c2ccc(OS(=O)(=O)O)c(OS(=O)(=O)O)c2)oc2cc(OS(=O)(=O)O)cc(OS(=O)(=O)O)c12`, the inhibition entry in the test listed under Bos taurus [1], in the test filed under Bos taurus [2] and in the test filed under Bos taurus [4] was “inactive” each time. For the same molecule, the outcome in the test listed under Bos taurus [3] and in the test with Endothelial cell was inactive.

Regarding `O=C(c1ccc(OS(=O)(=O)O)c(OS(=O)(=O)O)c1)N1CCc2cc(OS(=O)(=O)O)c(OS(=O)(=O)O)cc2C1`, the inhibition entry in the test listed under Bos taurus [1], in the test listed under Bos taurus [2] and in the test listed under Bos taurus [4] was “inactive” each time. Also, the outcome in the test listed under Bos taurus [3] and with Endothelial cell was inactive.

For the molecule `O=C(CCc1ccc(OS(=O)(=O)O)cc1)c1c(OS(=O)(=O)O)cc(OS(=O)(=O)O)cc1OS(=O)(=O)O`, the inhibition result in the test listed under Bos taurus [1] and in the test filed under Bos taurus [2] was “Active” in each case. For the same molecule, the result in the test listed under Bos taurus [3] and in the test with Endothelial cell was Active.

On to `O=C1c2c(cc(OS(=O)(=O)O)cc2OS(=O)(=O)O)O[C@@H](c2ccc(OS(=O)(=O)O)c(OS(=O)(=O)O)c2)[C@@H]1OS(=O)(=O)O`, for which the inhibition result in the test listed under Bos taurus [1], in the test filed under Bos taurus [2] and in the test filed under Bos taurus [4] was “inactive” in each case. The outcome in the test listed under Bos taurus [3] and in the test with Endothelial cell was inactive.

For the molecule `O=c1c(OS(=O)(=O)O)c(-c2ccc(OS(=O)(=O)O)cc2OS(=O)(=O)O)oc2ccc(OS(=O)(=O)O)cc12`, the inhibition result in the test listed under Bos taurus [1], in the test listed under Bos taurus [2] and in the test filed under Bos taurus [4] was “inactive” throughout. Moreover, the result in the test listed under Bos taurus [3] and in the test with Endothelial cell was inactive.
